High-throughput results (PubChem)
APJ antag = antagonists of human APJ apelin receptor; CHO-K1 APJ beta-arrestin complementation, luminescence; actives 0.32% (n = 330,000); inhibition, % at 20 µM; P35414;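 active = inhibition above about 40% at 20 µM, limit read from the data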;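 also: cells challenged with 10 nM apelin-13 agonist together with compound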
CCR6 antagonist = CCR6 (human) receptor antagonism. P51684. CHO-K1 CCR6 PathHunter beta-arrestin, luminescence, CCL20-stimulated. inhibition, % at 20 µM. actives 0.49% (n = 340,000). AID 493098;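 active = compounds whose inhibition of the agonist-driven luminescence signal at 20 µM reaches about 50%, limit read from the data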;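 also: cells stimulated with CCL20 at 14 nM final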
EBI2 antag = EBI2 (human) antagonism | P32249 | EBI2 beta-arrestin recruitment, luminescence, 7a,25-OHC stimulated | inhibition, % at 5 µM | actives 0.81% (n = 360,000) | AID 651636; in the data active = inhibition above about 38%;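 also: enzyme fragment complementation signal reports receptor beta-arrestin coupling in cells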
APJ ag = activates the human apelin receptor APJ; P35414; CHO-K1 APJ PathHunter beta-arrestin, luminescence; 0% DMSO wells, 100% apelin; activation, % at 20 µM; actives 0.11% (n = 330,000); AID 2520;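 active = activation more than six SD over the plate average, tested at 20 µM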
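Assay system: CHO-K1 cells stably expressing ProLink-tagged human APJ and arrestin–beta-gal acceptor. Compound dosing: 20 µM single point, 1% DMSO. Times: 16-18 h seeding, 90 min dark compound exposure, 60 min detection. Detection: beta-gal luminescence. Evaluation: APJ–arrestin association signal. Controls: negative DMSO alone, positive Apelin-13 at 10 nM.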
CXCR6 inh = CXCR6 (human) receptor inhibition; AID 602244; inhibition, % at 20 µM; actives 0.36% (n = 360,000); CHO-K1 PathHunter CXCR6 beta-arrestin, luminescence; O00574; in the data active = inhibition above about 34%, passing the limit was not always enough;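 also: antagonist mode with CXCL16 agonist at 10 nM final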
Target sequence (O00574 whole entry, looked up): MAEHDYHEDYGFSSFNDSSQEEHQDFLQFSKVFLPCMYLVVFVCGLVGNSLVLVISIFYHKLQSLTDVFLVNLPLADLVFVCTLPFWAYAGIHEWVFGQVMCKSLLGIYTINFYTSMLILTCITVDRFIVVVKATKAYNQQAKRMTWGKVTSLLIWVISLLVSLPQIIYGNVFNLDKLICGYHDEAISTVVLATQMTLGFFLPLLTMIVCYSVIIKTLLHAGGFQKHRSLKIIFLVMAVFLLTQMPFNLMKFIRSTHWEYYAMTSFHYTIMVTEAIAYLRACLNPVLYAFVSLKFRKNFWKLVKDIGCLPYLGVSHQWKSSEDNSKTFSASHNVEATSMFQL
APJ ag confirm = confirmation of human APJ apelin receptor agonists; CHO-K1 APJ PathHunter beta-arrestin, luminescence; shares compounds with APJ ag; AID 2764; actives 10% (n = 310); activation, % at 20 µM;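 active = activation above 40%, taking the highest of four retests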
Each line names hits and unclear results; the compound was inactive in the other large screens (follow-up assays come after a bar, where shown). Only some compounds are listed: those with a hit (about 1.5% of all), similar ones and a draw of the others.

CCN(CC)CCNC(=O)c1cc(-c2cccnc2)nc2ccc(S(=O)(=O)N3CCC(C)CC3)cc12	APJ ag 52.3 | APJ ag confirm inactive
CCCCN(C(C)=O)c1c(CC)nc2ccc(C(=O)NCCCN(C)C)cn12	none (no result: APJ antag, CCR6 antagonist, APJ ag)
CC(C)(C)OC(=O)[C@H]1[C@H](c2ccc([N+](=O)[O-])cc2)C2(C(=O)c3ccccc3C2=O)C2c3ccccc3C=NN21 (some centres undefined)	APJ ag 43.0 | APJ ag confirm 44.5
Cc1ccc(Oc2nnc(-c3ccccc3)cc2C#N)cc1	APJ ag 22.4 | APJ ag confirm inactive
CSc1cccc(NC(=S)NC(=O)CCc2ccccc2)c1	APJ ag 43.1 | APJ ag confirm 50.6
COC(=O)c1ccc(-c2cc(CC3(C(=O)OC)CCN(C(=O)OC(C)(C)C)CC3)on2)cc1	APJ ag 36.3 | APJ ag confirm inactive
COC(=O)C1CCc2c(ccc3c2CCCC3)C1=O (centres undefined)	none (no result: APJ antag, APJ ag)
Cn1c(N2CCOCC2)c(/C=N/OC(=O)c2ccc(F)cc2)c2ccccc21	APJ ag 16.7 | APJ ag confirm inactive
Cc1cc2c(cn1)C(CCC#N)(CCC#N)c1ccccc1-2	none
Cc1cccc(NC(=O)c2ccccc2NC(=O)c2ccccc2)n1	none
Cc1cccc(C(=O)O/N=C(\N)Cc2cccc3ccccc23)c1	APJ ag 42.0 | APJ ag confirm inactive
O=C1C(Cc2ccccc2)Nc2ncnc(N3CCCCC3)c2N1Cc1ccccc1 (centres undefined)	none
O=C(NC1CCCCC1)c1cc2ccccc2cc1O	APJ ag 13.4 | APJ ag confirm inactive
O=C(c1ccc(Cl)c(NC2=NC3CS(=O)(=O)CC3S2)c1)N1CCN(c2ccc(F)cc2)CC1 (centres undefined)	none
O=C(COC(=O)/C=C/c1cccc(F)c1)NC(=O)NC1CCCC1	none
CCOc1ccc(CCN2C(=S)N([C@@H](CC(C)C)CN3CCCC3CN3C(=S)NC[C@@H]3CC(C)C)C[C@@H]2Cc2ccc(O)cc2)cc1 (some centres undefined)	none (no result: APJ antag, APJ ag)
O=C(c1cnn2c(C(F)(F)F)cc(-c3cccs3)nc12)N1CCN(Cc2ccccc2)CC1	APJ ag 29.6 | APJ ag confirm inactive
Cc1cc(C)c2nc(C)cc(N/N=C/c3ccc(O)cc3)c2c1	APJ ag 41.9 | APJ ag confirm inactive
CCSc1nc(O)c(CC)c(=O)n1C(C)CC (centres undefined)	APJ ag 39.2 | APJ ag confirm 60.6
Cc1ccc(Nc2nc(NCc3ccco3)c3ccccc3n2)cc1	APJ ag 14.2 | APJ ag confirm inactive
CCN(CC(=O)Nc1ccc(NC(C)=O)cc1)C(=O)/C=C/c1c(C)nn(-c2ccc(F)cc2)c1C	none
C[C@H]1CN([C@@H](C)CO)C(=O)CCCn2cc(nn2)CO[C@@H]1CN(C)S(=O)(=O)c1ccc(C#N)cc1	none (no result: APJ antag, CCR6 antagonist, APJ ag)
Cc1cc(C)n2nc(SCC(=O)Nc3c(C)nn(-c4ccccc4)c3C)nc2n1	APJ ag 39.2 | APJ ag confirm inactive
CCOc1ccc(C(=O)Nc2cnn(Cc3ccc(Cl)c(Cl)c3)c2)cc1	none
COc1cc(/C=N/Nc2nc(-c3ccc(S(=O)(=O)N(C)C)cc3)cs2)ccc1O	APJ ag 20.9 | APJ ag confirm inactive
CCC(=O)N1CCN(c2ccc(NC(=O)COc3ccccc3Cl)cc2)CC1	none
CCCSc1nc(O)c(C2OC(=O)c3c2ccc(OC)c3OC)c(=O)n1-c1ccccc1 (centres undefined)	APJ ag 23.4 | APJ ag confirm inactive
N/C(Cc1ccccc1)=N\OC(=O)c1cccc2ccccc12	APJ ag 11.8 | APJ ag confirm inactive
c1ccc(NCc2nnc3n2CCCCC3)cc1	none
Cc1ccc(C(CNS(=O)(=O)c2ccc([N+](=O)[O-])cc2)N2CCN(C)CC2)cc1 (centres undefined)	none
Cc1c(C(=O)Nc2ccc3c4c(cccc24)CC3)cccc1[N+](=O)[O-]	none
CCCn1c(=O)c(C(=O)Nc2c(C)n(C)n(-c3ccccc3)c2=O)c(O)c2ccccc21	APJ ag 26.0 | APJ ag confirm inactive
COc1cc2c(cc1NC(=O)c1cccc([N+](=O)[O-])c1)oc1ccccc12	APJ ag 42.4 | APJ ag confirm 52.9
O=C(c1ccc([N+](=O)[O-])o1)N1CCN(c2nc3c(Cl)cccc3s2)CC1	APJ ag 32.3 | APJ ag confirm inactive
COc1ccc(CC(=O)N2CCN(S(=O)(=O)c3ccc(Cl)s3)CC2)cc1	none
COc1ccc2oc(-c3ccc(NC(=O)c4ccc(N5CCOCC5)c([N+](=O)[O-])c4)cc3)nc2c1	none
CC(C)c1ccc(CNC(=O)C2CCCN2S(=O)(=O)c2ccccc2)cc1 (centres undefined)	none
CC(=O)Nc1ccc(NC(=O)COC(=O)c2ccc([N+](=O)[O-])o2)cc1	APJ ag 11.7 | APJ ag confirm inactive
COc1ccc(/C=C/C(=O)c2ccc(C)c([N+](=O)[O-])c2)cc1O	none
Cc1cc(C)cc(C(=O)O/N=C(\N)c2ccc(Br)cc2)c1	none
Cc1nnc(N2CCCC(C(=O)Nc3cc(F)ccc3F)C2)c2nn(-c3ccccc3)c(C)c12 (centres undefined)	APJ ag 21.1 | APJ ag confirm inactive
N/C(Cc1ccc(Cl)c(Cl)c1)=N\OC(=O)c1ccc(Br)o1	APJ ag 20.9 | APJ ag confirm inactive
C/C(=N/Nc1ccc([N+](=O)[O-])cc1)c1ccc(C)cc1C	none
O=C(NCCc1cn2ccccc2n1)c1cc(COc2ccc3ncccc3c2)on1	APJ ag 30.8 | APJ ag confirm inactive
Cc1onc(-c2ccccc2)c1C(=O)OCC(=O)N1CCCCC1	none (no result: APJ antag, CCR6 antagonist, APJ ag)
CC1(OC(=O)C2CCCC2)C(=O)C=C2C=C(c3ccsc3)N(C3CCCC3)C=C2C1=O (centres undefined)	APJ ag 104.1 | APJ ag confirm inactive
N#CC1(NC(=O)COc2ccc3ccc(=O)oc3c2)CCCCC1	none
NC(=O)C1CCN(C(=O)CCNS(=O)(=O)c2ccccc2F)CC1	none
O=C(Nc1ccc(-c2nc3ccccc3o2)cc1)c1ccc(N2CCOCC2)c([N+](=O)[O-])c1	APJ ag 28.6 | APJ ag confirm inactive
CC(=O)NS(=O)(=O)c1ccc(N=c2ssc3c2-c2cc(C)c(C)cc2NC3(C)C)cc1	none
O=S(=O)(NCCN1CCOCC1)c1ccc(F)c(Cl)c1	none
COc1ccc(C2=CCN3CCCCC3C2)c(-c2ccc(OC)c(OC)c2)c1 (centres undefined)	none
Cc1ccccc1C(=O)O[C@H]1[C@H](Cc2ccccc2)NS(=O)(=O)[C@H]2CC3C=C[C@]12O3	none
COC(=O)c1cc(N/C(N)=N/c2nc(C)cc(C)n2)cc(C(=O)OC)c1	none (no result: APJ antag, CCR6 antagonist, APJ ag)
CCN(c1ccc(NC(=O)COC(=O)c2ccc([N+](=O)[O-])o2)cc1)C(C)C	none
O=C(O)c1cccc(CN2C(=O)S/C(=C/c3ccccc3[N+](=O)[O-])C2=O)c1	none
